Only some compounds are listed: those with a hit (about 9.2% of all), similar ones and a draw of the others.
ERa SRC1 pot = enhances coactivator binding to human estrogen receptor alpha; TR-FRET ERalpha-LBD/SRC-Cy5 coactivator binding, 2 h; 100 = basal binding, no effect; coactivator binding (% of control), % at 25.6 µM; 86,000 compounds, 1.3% hits; in the data active means activity above about 200%;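 further: binding measured in presence of low estradiol as agonist stimulus; 0% = peptide alone without receptor and 100% = receptor with peptide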
ERb SRC1 inh = blocks coactivator binding to human estrogen receptor beta; inhibition, % at 25.6 µM; AID 633; 86,000 compounds, 1.3% hits; TR-FRET ER-beta LBD / SRC1-Cy5 peptide binding; receptor agonist-loaded with 1 µM estradiol;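 active means compounds whose percent inhibition of the receptor-coactivator binding signal exceeds about 50% in the single-dose screen, limit read from the data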;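 further: 0% = receptor plus peptide wells without compound and 100% = peptide-only wells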
ERa coact inh = blocks coactivator binding to human estrogen receptor alpha | inhibition, % at 25.6 µM | AID 629 | P03372 | 86,000 compounds, 1.7% hits | TR-FRET ER-alpha LBD / SRC-1 peptide, estradiol-bound; in the data active means inhibition above about 50%;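 further: 0% = receptor plus peptide control and 100% = peptide only without receptor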
Lung fibro prol = blocks proliferation of human lung fibroblasts. LL 47 human lung fibroblast viability, ATP luminescence; stronger effect = lower value. viability, % at 10 µM. 85,000 compounds, 1.1% hits;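 active means viability at or below 50% in the single dose screen; inactive means viability above 50%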;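 further: compound exposure lasted 72 h before the ATP readout; 100% = median luminescence of untreated cell-only wells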
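Material: Human LL 47 lung fibroblast cells | Input: 1,150 cells/well | Buffer or medium: IMEM plus 15% FBS | Compound dosing: 0.1% DMSO in all compound wells | Times: Overnight cell rest, 72 h compound treatment at 37 °C | Signal: CellTiter-Glo luminescence measuring cellular ATP | Measure: % viability versus median cells-only luminescence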
HUVEC prolif 384 = human endothelial cell proliferation inhibition | viability, % at 10 µM (by protocol) | HUVEC proliferation, CellTiter-Glo luminescence, 72 h; stronger effect = lower value | AID 648 | 86,000 compounds, 1.1% hits;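 active means viability at or below 30%; inactive means viability above 30%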;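 further: 100% = median luminescence of DMSO-only cell control wells on each plate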
H69AR growth 86K = blocks growth of human H69AR lung tumor cells | H69AR lung tumor viability, ATP luminescence, 72 h; stronger effect = lower value | viability, % at 10 µM | 85,000 compounds, 6% hits;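 active means viability at or below 40%; inactive means viability above 40%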;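 further: multidrug resistant small cell line overexpressing MRP-1 efflux transporter; 100% = mean luminescence of untreated control wells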
Active calls of the source: *; x = no result shown; + = active, no number; [ ] = remark or other dose.

SMILES	ERa SRC1 pot	ERb SRC1 inh	ERa coact inh	Lung fibro prol	HUVEC prolif 384	H69AR growth 86K
O=C(c1cc(-c2ccncc2)nc2ccccc12)N1CCN(c2ccccn2)CC1	108	-21	-38	60	51	19*
COC(=O)c1cc2ccsc2n1CC(=O)N(C)c1ccccc1	92	4	8	106	99	83
COc1ccccc1NC(=O)c1cc(Cl)ccc1NC(=O)c1ccco1	96	-10	-10	85	77	43
O=c1[nH]c(NCc2ccco2)nnc1Cc1ccccc1Cl	107	3	2	77	48	30*
O=C(CCCCn1c(=O)c2ccccc2n(Cc2ccc(F)cc2)c1=O)NCc1ccco1	109	7	38	70	56	22*
Cc1ncc(S(=O)(=O)c2ccc(Cl)cc2)c(-c2ccccc2)n1	104	-6	15	86	75	80
COc1ccc(C2=Nn3c(nnc3C3CCCCC3)SC2)cc1OC	96	10	0	41*	82	15*
COc1ccccc1S(=O)(=O)Cc1ccc(C(=O)N2CCCC2)o1	208*	-12	7	98	104	98
CCc1ccccc1NC(=O)CSc1nnc(Cn2nnc3ccccc32)n1C	98	-29	-26	101	91	86
Nc1c(C(=O)NCc2ccco2)c2nc3ccccc3nc2n1CCc1ccc(F)cc1	44	19	31	83	34	4.0*
Cc1ccc(Cn2c(=O)c3c(nc4n3CCCN4Cc3ccccc3)n(C)c2=O)cc1	104	1	1	95	89	61
Nc1nnnn1/N=C/c1ccccc1OCc1ccc(Cl)cc1	113	14	-6	100	93	90
CN(C)/N=C/C=C1\CC/C(=C\c2ccc(Br)cc2)C1=O	108	4	8	96	82	24*
Cc1nc2c(C(=O)NCCc3ccccc3)c[nH]n2c(=O)c1Cl	99	0	3	105	87	103
CCOc1ccccc1OCC(=O)Nc1ccc(N2CCCCC2)cc1	94	15	11	96	94	96
CCOc1cc(N2CCOCC2)c(OCC)cc1NS(=O)(=O)c1ccc(Cl)s1	88	46	14	x	58	20*
CCc1ccccc1NC(=O)CSc1nc2c(c(-c3ccco3)c1C#N)CCCC2	301*[fluorescence artefact?]	11	10	100	62	54
CN=C1c2cc3cc(OC)ccc3n2CCN1Cc1ccccc1	115	-9	-2	46*	58	19*
CCC(Sc1nc2sc(C(=O)OC)c(C)c2c(=O)n1N)C(=O)NCC1CCCO1 (configuration not stated)	110	-5	-11	90	92	69
CCOC(=O)c1sc(NC(=O)C(CC)Sc2nnc3c4ccccc4n(CC)c3n2)nc1C (configuration not stated)	122	-6	-10	102	86	84
COc1ccc(-n2nc(C(=O)NCc3ccco3)c3c4ccccc4n(C)c3c2=O)cc1	329*[fluorescence artefact?]	2	4	76	74	86
C=CCn1c(N)c(C(=O)OC(C)(C)C)c2nc3ccccc3nc21	107	0	-4	95	93	30*
CC(=O)NC1C(=O)Nc2c(C)cc(C)cc21 (configuration not stated)	110	-2	-2	107	111	98
Cc1ccc(-n2nnc3c(=O)n(Cc4cc(C)ccc4C)cnc32)cc1	86	9	3	99	63	33*
CC(C)(/C=N/O)/[N+]([O-])=C/C=[N+](\[O-])C(C)(C)/C=N/O	112	-7	-3	92	96	89
C(=N\n1cnnc1)/c1cccs1	90	1	7	99	96	97
O=c1cc(O)c2c(=O)n3c4c(cccc4c2o1)CCC3	102	-1	9	99	99	91
O=C(c1ccco1)N1CCN(C(=O)c2ccc(Cn3cc(Br)cn3)o2)CC1	105	1	2	102	89	98
O=c1ccc(/C=C/c2ccccc2)nn1Cc1ccc(Cl)cc1Cl	+[fluorescence artefact?]	9	-3	103	95	99
CCn1cc(C(=O)NCc2ccc3c(c2)OCO3)c(=O)c2cc(S(=O)(=O)N3CCOCC3)ccc21	111	6	8	90	87	57

Screening results: PubChem, several laboratories
